Laboratory results published in ChEMBL document CHEMBL3400116, “Synthesis and activities towards resistant cancer cells of sulfone and sulfoxide griseofulvin derivatives” (Bioorg Med Chem Lett, 2015).

Experiments:
[1] = test system: HCC1937; experiment: Antiproliferative activity against exponentially growing adherent human HCC1937 cells assessed as inhibition of cell proliferation after 48 hrs by luminescence detection based ATPlite assay; conditions: HCC1937, 48 h
[2] = Antiproliferative activity against exponentially growing adherent human SCC114 cells assessed as inhibition of cell proliferation after 72 hrs by luminescence detection based ATPlite assay; assay type: functional; conditions: SCC114, 72 h
In short: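 SCC-114 cells seeded at 10^3 cells/well in 96-well plates and left to grow exponentially as adherent cultures. After 72 h exposure at 37 °C in 5% CO2, viability was read by ATPlite luminescence of ATP from viable cells. IC50 came from nonlinear regression with a sigmoidal dose-response and variable Hill slope.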

[3] = test system: HCC1937; experiment: Antiproliferative activity against exponentially growing adherent human HCC1937 cells assessed as inhibition of cell proliferation at 10 uM after 48 hrs by luminescence detection based ATPlite assay; conditions: HCC1937, 48 h

SMILES | IC50 [1] | IC50 [2] | inhibition at 10 µM [3]
COc1cc(OC)c2c(c1Cl)O[C@]1(C2=O)C(S(=O)(=O)Cc2ccccc2)=CC(=O)C[C@H]1C | 1400 nM | 400 nM | 
COc1cc(OC)c2c(c1Cl)O[C@]1(C2=O)C(S(=O)(=O)c2ccccc2)=CC(=O)C[C@H]1C | 1600 nM | 1000 nM | 
COc1cc(OC)c2c(c1Cl)O[C@@]1(C=C([S+]([O-])Cc3ccccc3)C(=O)C[C@H]1C)C2=O (some centres undefined) |  | 20 nM | 
COc1cc(OC)c2c(c1Cl)O[C@@]1(C=C([S+]([O-])c3ccccc3)C(=O)C[C@H]1C)C2=O (some centres undefined) | 400 nM | 250 nM | 
COc1cc(OC)c2c(c1Cl)O[C@@]1(C=C(S(=O)(=O)Cc3ccccc3)C(=O)C[C@H]1C)C2=O | 900 nM |  | 
COc1cc(OC)c2c(c1Cl)O[C@@]1(C=C(S(=O)(=O)c3ccccc3)C(=O)C[C@H]1C)C2=O | 700 nM | 400 nM | 
COc1cc(OC)c2c(c1Cl)O[C@]1(C2=O)C(SCc2ccccc2)=CC(=O)C[C@H]1C | > 10000 nM |  | 
CC(=O)O[C@H]1C(=O)[C@@]2(C)[C@H]([C@H](OC(=O)c3ccccc3)[C@]3(O)C[C@H](OC(=O)[C@H](O)[C@@H](NC(=O)c4ccccc4)c4ccccc4)C(C)=C1C3(C)C)[C@]1(OC(C)=O)CO[C@@H]1C[C@@H]2O [PACLITAXEL] | > 10000 nM | 0.3 nM | 0%
C/C(=C\c1csc(C)n1)[C@@H]1C[C@@H]2O[C@]2(C)CCC[C@H](C)[C@H](O)[C@@H](C)C(=O)C(C)(C)[C@@H](O)CC(=O)O1 [PATUPILONE] | > 10000 nM | 0.17 nM | 0%
CCC1=C[C@@H]2CN(C1)Cc1c([nH]c3ccccc13)[C@@](C(=O)OC)(c1cc3c(cc1OC)N(C)[C@H]1[C@@](O)(C(=O)OC)[C@H](OC(C)=O)[C@]4(CC)C=CCN5CC[C@]31[C@@H]54)C2 [VINORELBINE] | > 10000 nM | 0.07 nM | 0%

The next lines start with results.

IC50 [1] | SMILES | IC50 [2] | inhibition at 10 µM [3]
> 10000 nM | COc1cc(OC)c2c(c1Cl)O[C@]1(C2=O)C(SCCN(C)C)=CC(=O)C[C@H]1C | 1450 nM | 0%
5900 nM | COc1cc(OC)c2c(c1Cl)O[C@]1(C2=O)C(S(=O)(=O)CCN(C)C)=CC(=O)C[C@H]1C | 2800 nM | 
> 10000 nM | COc1cc(OC)c2c(c1Cl)O[C@]1(C2=O)C(S(C)(=O)=O)=CC(=O)C[C@H]1C | 1900 nM | 40%
> 10000 nM | COc1cc(OC)c2c(c1Cl)O[C@]1(C2=O)C(OCc2ccccc2)=CC(=O)C[C@H]1C | 980 nM | 0%
> 10000 nM | COC1=CC(=O)C[C@@H](C)[C@]12Oc1c(Cl)c(OC)cc(OC)c1C2=O [GRISEOFULVIN] | 6400 nM | 0%
